# CHOP inhibitor: inhibitors of CHOP promoter induction, primary screen, cell-based, unfolded protein response, luciferase reporter. inhibition, % at 10 µM. actives 3.8% (n = 220,000). CHO-K1 CHOP-promoter luciferase, tunicamycin-induced, 15-18 h;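 active means compounds that reduced the stress-induced luciferase reporter signal by more than about 70% of percent inhibition, limit read from the data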;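 further: 0% = tunicamycin plus vehicle and 100% = wells without tunicamycin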
# p97 ATPase inh: inhibitors of human p97 ATPase, primary screen, biochemical; Transitional endoplasmic reticulum ATPase (Homo sapiens), P55072; recombinant p97 ATPase, Kinase-Glo ATP luminescence, 3 h; inhibition, % at 8 µM; actives 0.42% (n = 220,000); AID 1481, 2009; in the data active means inhibition above about 15%;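 further: 0% = DMSO vehicle and 100% = wells lacking enzyme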
# UPR CHOP act: activators of apoptotic CHOP UPR arm, primary screen, cell-based, CHO-CHOP luciferase reporter, luminescence, uHTS; activation, % at 10 µM; UPR activation; percent of tunicamycin response over DMSO baseline; actives 0.34% (n = 330,000);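 active means at 10 µM dose, activation of 40% or more, normalized to positive control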;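 further: 100% = tunicamycin at 10 µg/mL and 0% = DMSO alone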
#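 Assay system: CHO cells with stable CHOP pathway luciferase reporter; Buffer or medium: F12 plus 10% serum; Times: 16-18 h cell attachment, then 6 h compound exposure, 37 °C; Signal: luciferase luminescence; Read-out basis: percent activation relative to tunicamycin control; Control set: tunicamycin high control, DMSO low control.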
# NS3 helicase inh: inhibitors of HCV NS3 helicase, primary screen, biochemical, Cy5 molecular beacon fluorescence. Hepatitis C virus NS3 helicase. inhibition, % at 10.9 µM. actives 0.56% (n = 290,000). NS3 helicase DNA unwinding. AID 1800, 2009;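 active means inhibition above the mean of all tested compounds plus 3 SD, set per campaign, cut at about 35% in these data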;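 further: 0% = DMSO wells and 100% = thioflavine S control wells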
#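 test system = hepatitis C virus NS3 helicase domain fragment enzyme | reagent = annealed dual-labelled DNA beacon duplex, ATP-started | times = 1 h at 25 °C | detection = Cy5 fluorescence, 0 and 60 min reads | read-out basis = percent inhibition from t60/t0 fluorescence ratio | control set = DMSO and thioflavine S | replication = one well per compound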
# XBP1 UPR activ: activators of adaptive XBP1 UPR arm, primary screen, cell-based, CHO-XBP1 luciferase reporter, luminescence, uHTS; IRE1-XBP1 UPR activation; percent of tunicamycin response, DMSO as zero; activation, % at 20 µM; actives 0.33% (n = 330,000);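 active means versus positive control, 20 µM dose yields 30% or more activation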;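 further: 100% = tunicamycin at 10 µg/mL and 0% = DMSO only wells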
#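 Material – CHO cell line with stable XBP1 luciferase reporter · Buffer or medium – F12 plus 10% FBS · Compound – single point, 20 µM final compound, 1% DMSO · Schedule – 16-18 h cell attachment at 37 °C, then 6 h compound exposure · Signal – Steady-Glo luminescence read · Benchmarks – high control tunicamycin 10 µg/mL final, low control DMSO vehicle only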
# PfM18AAP inh-1: PfM18AAP inhibitors, malaria aminopeptidase, primary screen, biochemical, QFRET, recombinant enzyme; H-Glu-NHMec fluorogenic cleavage; inhibition, % at 7.35 µM; AID 1822, 2009; actives 1.2% (n = 290,000); M18 aspartyl aminopeptidase (Plasmodium falciparum 3D7);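 active means inhibition above the campaign mean inhibition over all tested compounds plus 3 SD, cut at about 28% in these data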;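 further: 0% = plate median of test compound wells and 100% = 2 mM ZnCl2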
# PfM18AAP inh-2: PfM18AAP inhibitors, malaria aminopeptidase, confirmation, biochemical, QFRET, recombinant enzyme, triplicate | shares compounds with PfM18AAP inh-1 | H-Glu-NHMec fluorogenic cleavage | inhibition, % at 7.35 µM | actives 28% (n = 2,400) | AID 2170, 2009;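 active means mean inhibition over replicate wells above the hit cutoff set for the earlier primary screen, cut at about 29% in these data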;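 further: 0% = median of test compound wells and 100% = 2 mM ZnCl2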
# CTSL1 confirm: cathepsin L1 inhibitors, retest, confirmation, counter-screen for PFM18AAP inhibitor project, biochemical, QFRET, triplicate. AID 2178, 2009. 2,400 tested, under 10 active. inhibition, % at 5.96 µM. shares compounds with PfM18AAP inh-1. purified cathepsin L1, Z-Leu-Arg-MCA fluorescence;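 active means average inhibition across replicates above the hit cutoff set in the earlier primary screen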;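 further: 0% = median of test compound wells and 100% = Z-Phe-Ala-diazomethylketone 1 µM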
# The depositor's hits bear a star; . = no result given. Most compounds without a hit are left out; they make up all but 4.5% or so of the library.
SMILES,CHOP inhibitor,p97 ATPase inh,UPR CHOP act,NS3 helicase inh,XBP1 UPR activ,PfM18AAP inh-1,PfM18AAP inh-2,CTSL1 confirm
O=C(NCc1n[nH]c(=S)n1-c1cccc(C(F)(F)F)c1)c1ccco1,.,.,-1,4,-4,34*,-10,-5
COc1cccc(/C=N/NC(=O)N/N=C/c2cccc(OC)c2O)c1O,.,.,2,-2,-1,33*,2,-4
O=C(CNS(=O)(=O)c1ccccc1)OCC(=O)c1ccc([N+](=O)[O-])cc1,-13,2,3,6,-2,33*,1,-13
Cc1[nH]n(-c2ccccc2)c(=S)c1C=NCCCN=Cc1c(C)[nH]n(-c2ccccc2)c1=S,-74,4,0,10,-2,59*,-4,1
O=C(c1ccc(Cl)cc1)c1c[nH]cc1-c1ccccc1,46,2,-1,26,-2,37*,-43,1
CCN1/C(=C2\C(=O)N(C)C(=S)N2C)C=Cc2cc(OC)ccc21,14,4,-4,-13,-3,34*,-24,-3
CC(C)n1c(=S)[nH]c2c1c(=O)[nH]c(=O)n2C,1,-2,-1,9,-3,36*,29*,-1
Cc1nnc(N/N=C/c2c(Cl)cccc2Cl)n1N,4,4,-1,4,0,51*,-52,4
CCN1CCN(C(=S)c2ccc(OCC(=O)NCc3ccccc3)cc2)CC1,11,2,1,2,3,39*,-7,3
CCC(=O)NNc1nc2c(C)c(C)ccc2s1,12,-2,-1,17,5,37*,9,-2
COc1c(O)c(O)c2oc(-c3ccccc3)cc(=O)c2c1OC,33,3,1,2,-2,33*,12,3
Cc1ccc(-c2nnn(CC(=O)N(CC(=O)NC(C)C)c3cnc4ccccc4c3)n2)o1,24,-1,-2,0,0,11,.,.
COc1cc(C(=S)N2CCCCC2)ccc1O,35,5,-3,-1,0,36*,-22,-4
Cc1cccc(NC(=O)c2cc(-c3cc(C)ccc3O)n[nH]2)c1,.,.,6,0,6,-11,.,.
COc1ccc(NC(=O)c2ccc(Cl)c(S(=O)(=O)NCC3CCCO3)c2)c(OC)c1 (configuration not stated),.,.,1,-5,-5,1,.,.
COc1cc(C2/C(=C(\O)c3ccc4c(c3)OCCO4)C(=O)C(=O)N2Cc2ccco2)ccc1O (configuration not stated),.,.,1,14,-1,17,.,.
CCOc1ccccc1NC(=O)C1CCN(C(=O)C2CC(=O)N(c3ccc(C)cc3)C2)CC1 (configuration not stated),.,.,0,-5,-4,0,.,.
CC(C)(C)c1ccc(C(=O)CC(Sc2ccc(Cl)cc2)C(=O)O)cc1 (configuration not stated),-26,-1,4,16,-1,-31,.,.
O=C(CS(=O)c1ccccc1[N+](=O)[O-])Oc1ccc(Br)cc1 (configuration not stated),26,2,-1,-1,-1,4,.,.
CCc1nc2ccccc2n1CC1CC1(Cl)Cl (configuration not stated),9,-3,1,4,-3,-2,.,.
CC1CCN(C(=O)c2ccc(N3CCOCC3)c([N+](=O)[O-])c2)CC1,.,.,1,.,3,.,.,.
CCCOc1ccc(C2C(C(=O)/C=C/c3ccco3)=C(O)C(=O)N2CCN2CCOCC2)cc1OC (configuration not stated),-6,4,3,21,0,33*,-38,1

# Assay outcomes from PubChem.
